Measurements as given in ChEMBL document CHEMBL4251710, “Antibacterial Muraymycins from Mutant Strains of Streptomyces sp. NRRL 30471” (J Nat Prod, 2018).
pIC50: −log10 of the molar value. Values after ≈ are worked out from the molar mass of the structure shown.

Legend:
Escherichia coli [1] = assay: Antimicrobial activity against Escherichia coli BL21(DE3) after 16 hrs by resazurin dye based assay; format: functional
Method in brief: (§1)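 Overnight cultures (16 h, 37 °C) were diluted 1000-fold, grown to OD600 0.4, then diluted 1000-fold again. Cells were exposed to serially diluted compound from a top final concentration of 256 or 32 μg/mL, against a 1% DMSO or water control. Plates were incubated 16 h at 37 °C, read at OD600 normalised to control, then given resazurin for 3 h. The MIC was the lowest concentration inhibiting growth.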

Escherichia coli [2] = assay: Antimicrobial activity against tolC deficient Escherichia coli JW5503 after 16 hrs by resazurin dye based assay; format: functional; settings: JW5503, 16 h; method in brief: as §1
[3] = target: T1, Phospho-N-acetylmuramoyl-pentapeptide-transferase (Staphylococcus aureus, UniProt P0C1R8); assay: Inhibition of Staphylococcus aureus MraY expressed in Escherichia coli membrane using Park's nucleotide as substrate pretreated for 30 mins followed by substrate addition measured up to 2 mins by fluorescence assay; format: cell membranes
T1 sequence (P0C1R8 whole entry): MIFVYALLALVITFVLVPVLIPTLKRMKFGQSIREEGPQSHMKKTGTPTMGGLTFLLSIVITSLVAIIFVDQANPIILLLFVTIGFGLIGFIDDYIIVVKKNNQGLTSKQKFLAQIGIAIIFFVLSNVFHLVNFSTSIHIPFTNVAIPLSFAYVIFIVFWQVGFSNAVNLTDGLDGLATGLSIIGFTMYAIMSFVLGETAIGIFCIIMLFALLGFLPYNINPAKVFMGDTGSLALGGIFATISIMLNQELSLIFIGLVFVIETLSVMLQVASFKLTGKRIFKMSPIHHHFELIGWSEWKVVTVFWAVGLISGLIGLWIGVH

Staphylococcus aureus [4] = assay: Antimicrobial activity against Staphylococcus aureus subsp. aureus str. Newman after 16 hrs by resazurin dye based assay; format: functional; method in brief: as §1
[5] = target: T2, Phospho-N-acetylmuramoyl-pentapeptide-transferase (Aquifex aeolicus (strain VF5), UniProt O66465); assay: Inhibition of Aquifex aeolicus MraY expressed in Escherichia coli C41(DE3) using Park's nucleotide as substrate pretreated for 30 mins followed by substrate addition measured up to 2 mins by fluorescence assay
T2 sequence (O66465 whole entry): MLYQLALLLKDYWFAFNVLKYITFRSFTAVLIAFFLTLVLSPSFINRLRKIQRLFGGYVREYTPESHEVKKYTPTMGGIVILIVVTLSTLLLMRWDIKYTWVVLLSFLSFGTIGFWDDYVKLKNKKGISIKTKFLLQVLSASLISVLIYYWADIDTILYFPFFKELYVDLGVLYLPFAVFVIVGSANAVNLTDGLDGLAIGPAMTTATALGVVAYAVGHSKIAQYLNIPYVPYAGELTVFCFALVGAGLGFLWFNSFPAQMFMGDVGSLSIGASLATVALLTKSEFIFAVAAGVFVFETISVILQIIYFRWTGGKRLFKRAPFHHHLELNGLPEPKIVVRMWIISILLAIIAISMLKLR
Method in brief: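 Purified His-MBP-tagged AaMraY was expressed in E. coli C41(DE3), extracted with DDM, purified on cobalt resin, protease-cleaved and gel-filtered in DM. The enzyme (1 μL at 0.1 mg/mL) was preincubated 30 min at room temperature with inhibitor, undecaprenyl phosphate, pH 7.5 Tris, KCl, MgCl2, 0.1% Triton X-100 and 0–5% DMSO. Dansylated Park's nucleotide was then added. Fluorescence (ex 355/em 520 nm) was followed, and the rate was taken from a linear fit over 0–2 min.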

Staphylococcus aureus [6] = assay: Antimicrobial activity against Staphylococcus aureus infected in mouse; format: functional
Escherichia coli [7] = assay: Antimicrobial activity against Escherichia coli harboring imp mutant; format: functional

Row | SMILES | MIC (Escherichia coli [1]) [µg/mL] | MIC (Escherichia coli [2]) [µg/mL] | pIC50 [3] | MIC (Staphylococcus aureus [4]) [µg/mL] | pIC50 [5] | ED50 (Staphylococcus aureus [6]) [mg/kg] | MIC (Escherichia coli [7]) [µg/mL]
1 | CO[C@H]1[C@H](O[C@H]([C@H]2O[C@@H](n3ccc(=O)[nH]c3=O)[C@H](O)[C@@H]2O)[C@H](NCCCNC(=O)[C@@H](NC(=O)[C@@H](NC(=O)N[C@H](C(=O)O)C(C)C)[C@@H]2CCNC(=N)N2)[C@@H](OC(=O)CCCCCCCCCCC(C)C)C(C)C)C(=O)O)O[C@H](CN)[C@H]1O | 32 (≈ 27.7 µM) | 2 (≈ 1.73 µM) | 10.66 | 6 (≈ 5.19 µM) | 9.49 |  | 
2 | CO[C@H]1[C@H](O[C@H]([C@H]2O[C@@H](n3ccc(=O)[nH]c3=O)[C@H](O)[C@@H]2O)[C@H](NCCCNC(=O)[C@@H](NC(=O)[C@@H](NC(=O)N[C@H](C(=O)O)C(C)C)[C@@H]2CCNC(=N)N2)[C@@H](OC(=O)CCCCCCCCCCCCC(C)C)C(C)C)C(=O)O)O[C@H](CN)[C@H]1O | 64 (≈ 54 µM) | 4 (≈ 3.38 µM) | 11.40 | 2 (≈ 1.69 µM) |  |  | 
3 | CO[C@H]1[C@H](O[C@H]([C@H]2O[C@@H](n3ccc(=O)[nH]c3=O)[C@H](O)[C@@H]2O)[C@H](NCCCNC(=O)[C@@H](NC(=O)[C@@H](NC(=O)N[C@H](C(=O)O)C(C)C)[C@@H]2CCNC(=N)N2)[C@@H](O)C(C)C)C(=O)O)O[C@H](CNC(C)=O)[C@H]1O | 256 (≈ 259 µM) | 16 (≈ 16.2 µM) | 10.03 | > 32 | 8.74 |  | 
4 | CO[C@H]1[C@H](O[C@H]([C@H]2O[C@@H](n3ccc(=O)[nH]c3=O)[C@H](O)[C@@H]2O)[C@H](NCCCNC(=O)[C@@H](NC(=O)[C@@H](NC(=O)N[C@H](C(=O)O)C(C)C)[C@@H]2CCNC(=N)N2)[C@@H](O)C(C)C)C(=O)O)O[C@H](CN)[C@H]1O | 8 (≈ 8.46 µM) | 1 (≈ 1.06 µM) | 10.80 | > 32 | 9.46 |  | 
5 | CO[C@H]1[C@H](O[C@H]([C@H]2O[C@@H](n3ccc(=O)[nH]c3=O)[C@H](O)[C@@H]2O)[C@H](NCCCNC(=O)[C@@H](NC(=O)[C@@H](NC(=O)N[C@H](C(=O)O)C(C)C)[C@@H]2CCNC(=N)N2)[C@@H](OC(=O)CCCCCCCCCCCCN(O)C(=N)N)C(C)C)C(=O)O)O[C@H](CN)[C@H]1O |  |  |  |  |  | 1.1 | < 0.03
